Shown are actives, neighbours in structure and some others; about 2.1% of the full set was active somewhere.
FN deposit inh: fibronectin deposition inhibition. inhibition, % at 12.6 µM. 0.086% of 350,000 active. AH1F fibroblasts, Alexa488-fibronectin deposition fluorescence, overnight;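 active = mean inhibition across replicates of 30% or more, regardless of how many single replicates reach that level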;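 note: positive control wells lacked labelled fibronectin entirely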
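Schedule: 1 h cell adhesion before compound, then overnight fibronectin incubation; test system: AH1F fibroblast monolayer depositing Alexa488-labelled fibronectin into matrix; quantity: 10000 AH1F cells per well; probe or stimulus: fluorescent fibronectin at 24 nM final; signal: fluorescence, ex 485 nm, em 525 nm; evaluation: percent inhibition as loss of matrix-bound fibronectin fluorescence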
EWS-Fli block: blocks EWS/Fli oncoprotein-driven transcription; A673 NR0B1-luciferase reporter, viability-normalised; inhibition, % at 12.6 µM; 0.67% of 350,000 active; AID 651661;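 active = mean inhibition of at least 50% after viability correction, with every replicate also passing that limit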;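 note: firefly luciferase signal divided by Alamar Blue viability fluorescence both relative to DMSO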
aSyn 5UTR inh: MLPCN primary screen, SNCA 5' untranslated region. inhibition, % (tested at 7.5 µM). 0.82% of 300,000 active. alpha-synuclein 5'UTR reporter, inhibitor activity; in the data active = inhibition above about 60%;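 note: H4 neuroglioblastoma cells stably carrying SNCA 5'UTR luciferase fusion; 0% = DMSO wells and 100% = positive control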
PAX8 inh HTS: PAX8 transcriptional activity inhibition; inhibition, % at 12.6 µM; AID 652154; 1.2% of 360,000 active; RMG-I TPO-luciferase reporter, SteadyGlo, 24 h;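 active = mean replicate inhibition at least 60% with every replicate also reaching 60%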;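 note: luciferase light reporting Pax8 driven TPO promoter activity; plate controls were median of neutral control wells for no effect and mitoxantrone controls for full effect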
Shn3 inh set2: inhibitors of Schnurri-3 3'UTR reporter in osteoblasts. 0.52% of 360,000 active. Clone20 osteoblast Shn3 3'UTR firefly luciferase, 24 h. inhibition, % at 12.5 µM;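 active = mean inhibition of at least 75% with every replicate also reaching 75%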;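 note: 0% = median of neutral control wells and 100% = pilot-screen positive control compound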
EBV LMP1 NFkB: Epstein-Barr LMP1 NF-kappaB reporter inhibition. LMP1-induced NF-kappaB luciferase reporter cells, luminescence. 0.69% of 350,000 active. AID 504558. inhibition, % at 12.5 µM; in the data active = inhibition above about 41%;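 note: 0% = neutral control wells and 100% = reference inhibitor control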
* = called active by the depositor; ? = inconclusive; · = not tested or not shown.

SMILES	FN deposit inh	EWS-Fli block	aSyn 5UTR inh	PAX8 inh HTS	Shn3 inh set2	EBV LMP1 NFkB
Cc1cc(NC(=O)c2ccc([N+](=O)[O-])o2)ccc1NC(=O)c1ccco1	10	-1	-110	99*	-6	-27
CCC(C)NS(=O)(=O)c1ccc(OCC(=O)NCc2ccco2)cc1 (stereo unspecified)	-8	·	3	·	-14	-5
CN(C[C@@H]1N[C@H](CO)[C@@H]1c1ccc(-c2cccc(F)c2)cc1)C(=O)C1CCC1	-3	10	·	12	·	·
Cc1ccc(S(=O)(=O)/N=C2\C=C(NS(=O)(=O)c3ccccc3)C(=O)c3ccccc32)cc1	·	-98	·	18	7	-15
Cc1cnc(NC(=O)c2ccc(OCC3CCCO3)cc2)s1 (stereo unspecified)	·	64*	79*	24	26	47*
CCOc1cc(CNCc2ccccc2)ccc1OCc1ccc(Cl)cc1	0	13	-5	10	92*	15
CC(C)[C@H](N[C@@H](C)c1ccccc1)c1c(O)ccc2ccccc12	-2	8	4	11	13	66*
O=C(OCCC12CC3CC(CC(C3)C1)C2)c1ccc(NCc2cc(O)ccc2O)cc1	-20	68*	·	56	99*	-25
Cc1noc(C)c1S(=O)(=O)Nc1ccc2c(c1)C(=O)N([C@H](C)CO)C[C@@H](C)[C@@H](CN(C)Cc1ccc(Oc3ccccc3)cc1)O2	·	67*	·	·	·	·
O=C(NC[C@H]1N[C@H](CO)[C@@H]1c1ccc(C2=CCCCC2)cc1)c1ccccc1	-3	10	·	-5	·	·
COc1ccc2c3c(n(C)c2c1)[C@@H](CO)N(C(=O)c1cnccn1)CC31CCN(C)CC1	·	-4	·	·	·	·
CCOC(=O)N1CCN(C(=O)C2CCN(C(=O)c3ccccc3C)CC2)CC1	·	25	·	51	93*	-2
O=C(C[C@H]1CC[C@H]2[C@@H](COC[C@H](O)CN2C(=O)Nc2ccc(C(F)(F)F)cc2)O1)NC1Cc2ccccc2C1	-19	10	·	74*	·	·
CN1C[C@@H]2[C@@H]3C(=O)N(Cc4ccccc4)C(=O)[C@@H]3[C@](Cc3ccccc3)(C1=O)N2C(=O)c1ccccc1	-10	-5	·	5	8	2
CCCNC(=O)[C@H]1[C@H](CO)[C@H]2Cn3c(ccc(-c4ccc(OC)cc4)c3=O)[C@@H]1N2CC	·	-5	·	·	·	·
COc1ccc(-c2cc(C(F)(F)F)nc(S(=O)(=O)CCCC(=O)Nc3cccnc3Cl)n2)cc1OC	10	20	·	72*	96*	-7
C[C@H]1CN([C@@H](C)CO)S(=O)(=O)c2ccc(C#CC3CC3)cc2O[C@H]1CN(C)C(=O)Nc1cc(F)ccc1F	·	-3	·	·	·	·
O=C(NCc1cccnc1)/C(=C/c1ccc(-c2cccc(Cl)c2)o1)S(=O)(=O)c1ccccc1	·	·	-193	·	-14	-12
O=C1C=CC(=O)N1c1ccccn1	·	4	·	-5	-19	6
CCOC(=O)c1sc2nc(CSc3ccccc3)nc(N3CCCN(C)CC3)c2c1C	12	27	78*	28	5	-15
O=C(Nc1ccc(N2CCN(C(=O)c3cccs3)CC2)c(Cl)c1)c1ccco1	8	·	-10	·	6	19
Cc1nnc(N/N=C/c2ccccc2C(F)(F)F)n1N	7	-6	-8	85*	8	-4
CC(C)CCNc1nc(N)c([N+](=O)[O-])c(NCC2CCCO2)n1 (stereo unspecified)	13	·	62*	27	-29	-17
O=C(N/N=C/c1cccc2ccccc12)c1ccncc1	7	-7	-1	-7	3	0
Cc1cc(C(=O)Nc2cccc3c2O[C@H](CN(C)C(=O)Nc2ccc(C(F)(F)F)cc2)[C@@H](C)CN([C@H](C)CO)C3=O)n(C)n1	·	-3	·	-3	·	·
SMILES	FN deposit inh	EWS-Fli block	aSyn 5UTR inh	PAX8 inh HTS	Shn3 inh set2	EBV LMP1 NFkB
CN(C)c1ccc(CNc2nc3ccccc3s2)cc1	·	·	80*	·	·	·
CCCNC(=O)[C@H]1[C@H](CO)[C@H]2Cn3c(ccc(-c4ccccc4OC)c3=O)[C@H]2N1S(C)(=O)=O	·	1	·	-11	·	·
C[C@@H]1CCCCO[C@@H](CN(C)C(=O)CCC(F)(F)F)[C@H](C)CN([C@H](C)CO)C(=O)c2cc(NC(=O)c3ccncc3)ccc2O1	·	-8	·	9	·	·
COc1ccc(C(CCNCc2ccc(OC(C)C)cc2)c2ccccc2OC)cc1 (stereo unspecified)	-4	58*	14	15	89*	-10
CO[C@@H]1CN(C)C(=O)c2cc(NC(C)=O)ccc2OC[C@H](C)N(Cc2cccnc2)C[C@H]1C	1	-4	·	7	·	·
Cc1ccc(CSc2nc3ccncc3[nH]2)cc1	-2	47	73*	13	20	47*
N#C[C@H]1[C@H](c2ccc(C#CC3CCCCC3)cc2)[C@@H](CO)N1C(=O)Cc1ccccn1	-4	4	·	18	·	·
COc1ccc(CCNC(=O)/C=C/c2ccc3ccccc3n2)cc1OC	1	19	13	77*	-12	-22
COc1ccc(/C=C/C(=O)OCC(=O)NCc2ccco2)cc1OC	-1	1	12	-5	3	56*
COc1ccc(C(=O)/C(C#N)=N/Nc2ccc([N+](=O)[O-])cc2)cc1	12	10	102*	90*	89*	31
COc1ccccc1NC(=O)N1CCCCN2[C@H](C1)[C@@H](c1ccc(-c3cccc(C#N)c3)cc1)[C@@H]2CO	6	9	·	83*	·	·
O=C(NC[C@H]1[C@H](c2ccccc2)[C@H](CO)N1Cc1cccnc1)c1ccccn1	4	9	·	-12	·	·
CCC(C)(C)c1ccc(OCCCC[n+]2cccc(C)c2C)c(C(C)(C)CC)c1	-2	?	101*	98*	·	7
CC(C)C[C@H]1CNC(=S)N1C[C@H]1CCCN1C[C@H](Cc1ccc(O)cc1)N1C[C@H](Cc2ccc(O)cc2)N(CC2CCCCCC2)C1=S	7	22	·	73*	5	·
C[C@H](CO)N1C[C@H](C)[C@H](CN(C)Cc2ccncc2)Oc2c(NC(=O)C3CCOCC3)cccc2C1=O	-6	-6	·	9	·	·
C[C@@H]1CCCCO[C@@H](CN(C)CC2CCCCC2)[C@H](C)CN([C@H](C)CO)C(=O)c2cc(NS(=O)(=O)c3ccc(Cl)cc3)ccc2O1	·	24	·	92*	·	·
CCCCCc1ccc(OCCOCCn2c[n+](C)c3ccccc32)c(CCCCC)c1	·	·	26	·	93*	20
Cc1ccc(S(=O)(=O)Nc2ccc(NC(=O)Nc3ccc(F)cc3F)cc2)cc1	0	·	78*	13	5	1

Screening results from PubChem.
